The array DNA melting data of Ke et al. (doi:10.1101/2024.01.08.574731)

Tests used:
[1] = folding enthalpy; higher = less favourable; fluorescence melt of hairpins on a sequencing array, two-state fit; conditions: sodium 0.088 M
How it was run: (§1)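 Library hairpins on a sequenced MiSeq flow cell carried annealed Cy3 and quencher oligos, and their Cy3 fluorescence was imaged in 50 mM Na-HEPES pH 8.0 with 25 mM NaCl, in 2.5 °C steps up to 60 °C. Signals were normalised to Cy3 before quenching and to control constructs. Melting temperature and folding enthalpy were obtained from bootstrapped two-state fits, combined by inverse-variance weighting across four replicates, and the fitted temperatures were then raised by 9.35 °C to match UV melts.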

[2] = melting temperature; fluorescence melt of hairpins on a sequencing array, two-state fit, raised by 9.35 °C to match UV melts; conditions: sodium 0.088 M
How it was run: as §1

| Sequence | folding enthalpy [1] [kcal/mol] | Tm [2] [°C] |
| --- | --- | --- |
| GCATGAGGAAACTCGTGC (((.(((....))).))) | -47.4 | 52.9 |
| GCCACGCGAAAGCGGCGC ((..(((....)))..)) | -15.9 | 60.8 |
| GGTCGACGAAAGTCACC (((.(((....)))))) | -16.2 | 50.9 |
| GGTACCGAAAGGTCGACC ((((((....)))..))) | -13.6 | 36.5 |
| GTCTTCGAAAGAAAAGAC ((((((....)))..))) | -17.9 | 30.8 |
| GGTGCCGAAAGGCTCACC ((((((....)))..))) | -11.6 | 46.3 |
| GATCTCCGAGGAGATC ((((((....)))))) | -37.8 | 60.4 |
| GCGAAGCGAAAGCCCCGC (((..((....))..))) | -7.44 | 36.3 |
| GTGGTGGGAAACTACCAC (((((.(....).))))) | -43.4 | 52.6 |
| GTCAACGAAAGTTGAGAC ((((((....)))..))) | -12.2 | 43.3 |
| GCGGTAGCCCGC ((((....)))) | -12.3 | 62 |
| GTTAACGGAAACGTTAAC (((((((....))))))) | -42.3 | 56.9 |
| GCGTTGACGAAAGTCCGC (((..(((....)))))) | -24.1 | 51.4 |
| GTGATTGCGAAAGCACAC (((..(((....)))))) | -14.4 | 38.1 |
| GATCCGGTCCGGATC ((((((...)))))) | -40.6 | 59.8 |
| GCGTCCGAAAGGATACGC ((((((....)))..))) | -29.2 | 55.5 |
| GCGCTTGGAAACGAGTGC ((.((.(....).)).)) | -32.8 | 46.1 |
| GGGGCCGAAAGGCCACCC ((((((....)))..))) | -10.1 | 60 |
| GCCCAGCGAAAGCAAGGC (((..((....))..))) | -18.5 | 56.9 |
| GCACGGCCGAAAGGCTGC (((..(((....)))))) | -10 | 45.1 |
| GCAGCCGAAAGGCTTTGC ((((((....)))..))) | -10.2 | 42.2 |
| GCTCGGCGAAAGCAGCGC ((.(.((....)).).)) | -14 | 58.5 |
| GATTCTCCGAAAGGAATC (((..(((....)))))) | -14.2 | 28.2 |

| Sequence | folding enthalpy [1] [kcal/mol] | Tm [2] [°C] |
| --- | --- | --- |
| GGTCCCGGAAACGAGACC ((((.((....)).)))) | -32 | 49.6 |
| GATCAAAAATTTGATC ((((((....)))))) | -28.7 | 39 |
| GATCACAAACGTGATC ((((((....)))))) | -33.2 | 55.6 |
| GGATTCGAAAGAATATCC ((((((....)))..))) | -9.96 | 30.3 |
| GCGACGCGAAAGCCTCGC ((((.((....)).)))) | -33.3 | 60.4 |
| GAGCTCGGAAACGAGTTC ((.((((....)))).)) | -29.1 | 53 |
| GGTTGTGGAAACACAGTC (..((((....))))..) | -13.2 | 29.1 |
| GATCTGGTCCCAGATC ((((((....)))))) | -39.6 | 54.1 |
| GCCCTGCGAAAGCTAGGC (((..((....))..))) | -20.3 | 55.2 |
| GACGACCGAAAGGTAGTC (((.(((....))).))) | -38.6 | 57.7 |
| TAGTTGAAAAACTA (((((....))))) | -11.8 | 27.4 |
| GCTGGGCGAAAGCCGTGC ((..(((....)))..)) | -18.2 | 47.6 |
| GTGAACGAAAGTTCAC ((((((....)))))) | -26 | 68.6 |
| GCACGTGGAAACACACGC ((..(((....)))..)) | -21.3 | 37.8 |
| GATCTGTATCCAGATC ((((((....)))))) | -40.3 | 47.4 |
| GAGAGCGAAAGCTCCTC ((((((....))).))) | -10.3 | 49 |
| GGAGTCCCGAAAGGGTCC (((..(((....)))))) | -12.4 | 34 |
| GTTTGGCGAAAGCCGAAC (((.(((....))).))) | -20.6 | 58.8 |
| GTAAGCGAAAGCTCTTAC ((((((....)))..))) | -12.7 | 33.2 |
| GAACGCCCGAAAGGGTTC (((..(((....)))))) | -10.8 | 30.3 |
| GATCTAGTCTTAGATC ((((((....)))))) | -39.3 | 45 |
| GAAAACGAAAGTTTCTTC ((((((....)))..))) | -35 | 46.6 |
| GTCGCTGGAAACAGTGGC (.(.(((....))).).) | -27.8 | 45.4 |

| Sequence | folding enthalpy [1] [kcal/mol] | Tm [2] [°C] |
| --- | --- | --- |
| GTCGAGCCGAAAGGCGAC (((..(((....)))))) | -8.79 | 50.3 |
| GAACCCGAAAGGGATTTC ((((((....)))..))) | -11.1 | 29.5 |
| GTGCGCGAAAGCGTCAC ((((((....))).))) | -21 | 58.6 |
| GGCAACGAAAGTTTCGCC ((((((....)))..))) | -19 | 41.8 |
| GATCGTTATCACGATC ((((((....)))))) | -42 | 52.7 |
| GTTTGAGGAAACTTGAAC (((..((....))..))) | -17.3 | 33.1 |
| GCTAAGCGAAAGCATCGC ((.(.((....)).).)) | -11.1 | 30.7 |
| GCTACCGGAAACAGTAGC (((((.(....).))))) | -34.3 | 40.6 |
| GGCCTCGGAAACGGGGCC ((((.((....)).)))) | -35.3 | 66.6 |
| GTTCGTCGAAAGACAAC (((.(((....)))))) | -17.2 | 42.5 |
| GAGACTCCGAAAGGACTC (((..(((....)))))) | -12.8 | 25.6 |
| GCCGTACCGAAAGGTGGC (((..(((....)))))) | -25.1 | 53.8 |
| GCTGGAGGAAACTCCAAC (.(((((....))))).) | -15.6 | 38 |
| GTAGACGGAAACGTCCAC ((.((((....)))).)) | -13.4 | 37.9 |
| GACTTTACGAAAGTAGTC (((..(((....)))))) | -12.9 | 33.3 |
| GATCACAACGTGATC ((((((...)))))) | -34.4 | 61.3 |
| GATCACATGTGTGATC ((((((....)))))) | -43.2 | 57.2 |
| GATCTTTCTCAAGATC ((((((....)))))) | -33.4 | 42.6 |
| GATCAGGAGACTGATC ((((((....)))))) | -37.6 | 51.3 |
| GATTAACGAAAGTTCATC (((.(((....))).))) | -24.6 | 33.9 |
| GGGAGCGAAAGCTGTCCC ((((((....)))..))) | -17.2 | 45.6 |
| GGGGCTCGAAAGAGTCCC (((.(((....))).))) | -42.8 | 67.7 |
| GCACTGCGAAAGCCTTGC (((..((....))..))) | -21.9 | 36.6 |

| Sequence | folding enthalpy [1] [kcal/mol] | Tm [2] [°C] |
| --- | --- | --- |
| GAAGACGAAAGTCGATTC ((((((....)))..))) | -24.1 | 47.4 |
| GTTGCTGGAAACAGTAAC (((.(((....))).))) | -29 | 47 |
| GCTCCGCGAAAGCTGGGC ((.(.((....)).).)) | -21.5 | 44.9 |
| GAGTAGGAAACTACTC ((((((....)))))) | -30.1 | 51.1 |
| GATCATTGGATGATC ((((((...)))))) | -31.7 | 44.8 |
| GCACTCGAAAGAGTCTGC ((((((....)))..))) | -19.2 | 40.1 |
| GGTATCGGAAACAATACC (((((.(....).))))) | -34.9 | 31.6 |
| GATCATTCGCATGATC ((((((....)))))) | -34 | 47.5 |
| CGCGGACGCCTCCGCG ((((((....)))))) | -32 | 68.8 |
| GCCCAACGAAAGTTTGGC (((.(((....))).))) | -28.1 | 50.2 |
| TTCCTGAAAAGGAA (((((....))))) | -15 | 39.9 |
| GCCTGGGGAAACCCGGGC (((.(((....))).))) | -39.2 | 64.6 |
| GATTCCGAAAGGAGATC ((((((....))).))) | -21.3 | 33.7 |
| GTAGAGGGAAACCTCTGC (.(((((....))))).) | -23.1 | 45.9 |
| GATCAGGCGCTGATC ((((((...)))))) | -33.8 | 47.9 |
| GGCCCTGGAAACAGGACC ((.((((....)))).)) | -35.3 | 51 |
| GCCGAACGAAAGTTGGC (((.(((....)))))) | -32.3 | 57.2 |
| GATCCAGGTTTGGATC ((((((....)))))) | -42.5 | 51.7 |
| GTGATCCGAAAGGAGCAC (((.(((....))).))) | -41.5 | 66.4 |
| GCCCATCGAAAGATCGGC (((.(((....))).))) | -33.6 | 44.5 |
| GGTTGACCGAAAGGTACC (((..(((....)))))) | -16.5 | 36.4 |
| GAACCCGAAAGGGCGTTC ((((((....)))..))) | -11.9 | 33.7 |
| GGTGAGGGAAACCTCACC (((((((....))))))) | -43.2 | 67.5 |
